Results on 36 compounds are retold here after ChEMBL document CHEMBL4270576, “Discovery of a benzenesulfonamide-based dual inhibitor of microsomal prostaglandin E2 synthase-1 and 5-lipoxygenase that favorably modulates lipid mediator biosynthesis in inflammation” (Eur J Med Chem, 2018).

Each structure is given as a SMILES string.

Assay [1] deals with T1, Polyunsaturated fatty acid 5-lipoxygenase (Homo sapiens, UniProt P09917).
T1 sequence (P09917 whole entry): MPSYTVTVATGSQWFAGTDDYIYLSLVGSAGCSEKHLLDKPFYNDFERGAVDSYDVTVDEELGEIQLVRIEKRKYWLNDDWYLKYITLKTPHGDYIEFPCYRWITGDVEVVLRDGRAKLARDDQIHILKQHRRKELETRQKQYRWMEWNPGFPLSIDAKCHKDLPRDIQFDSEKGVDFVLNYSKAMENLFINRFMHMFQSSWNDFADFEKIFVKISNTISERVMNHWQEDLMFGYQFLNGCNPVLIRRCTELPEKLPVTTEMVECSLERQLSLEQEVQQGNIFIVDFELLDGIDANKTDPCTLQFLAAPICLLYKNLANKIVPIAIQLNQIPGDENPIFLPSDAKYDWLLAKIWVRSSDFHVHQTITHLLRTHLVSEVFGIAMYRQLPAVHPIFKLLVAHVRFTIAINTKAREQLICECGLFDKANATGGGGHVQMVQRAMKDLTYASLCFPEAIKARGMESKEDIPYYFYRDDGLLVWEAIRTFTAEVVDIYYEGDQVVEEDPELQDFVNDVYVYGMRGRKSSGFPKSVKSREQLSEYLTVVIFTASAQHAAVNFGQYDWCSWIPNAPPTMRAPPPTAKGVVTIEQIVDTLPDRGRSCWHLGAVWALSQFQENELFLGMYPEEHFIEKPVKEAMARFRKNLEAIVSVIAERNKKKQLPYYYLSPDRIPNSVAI
The assay can be described thus: Inhibition of 5-LO in human neutrophils using arachidonic acid as substrate assessed as reduction in 5-LO product formation preincubated for 15 mins followed by substrate addition measured after 10 mins in presence of Ca2+ ionophore A23187 by HPLC analysis. The method in brief:
(§1)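 Human neutrophils (5 × 10^6 in 1 ml PBS with 1 mg/ml glucose) pre-incubated 15 min at 37 °C with compound or 0.1% DMSO, then activated with 1 mM CaCl2 and 2.5 µM A23187, with or without 20 µM AA; 5-LO products measured after 10 min. Residual activity at 10 µM; IC50 by nonlinear regression from 4-5 concentrations; mean ± SEM, n=3-4.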

The next assay addresses T2, Prostaglandin E synthase (Homo sapiens, UniProt O14684).
T2 sequence (O14684 whole entry): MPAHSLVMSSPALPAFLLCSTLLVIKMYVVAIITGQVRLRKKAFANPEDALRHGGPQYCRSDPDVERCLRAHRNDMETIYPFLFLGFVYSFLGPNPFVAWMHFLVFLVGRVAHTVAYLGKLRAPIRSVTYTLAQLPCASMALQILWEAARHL
Nature of the assay: Inhibition of mPGES-1 isolated from microsomes of interleukin-1 beta-stimulated human A549 cells using PGH2 as substrate preincubated for 15 mins followed by substrate addition measured after 1 min by RP-HPLC analysis. The method in brief: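 Microsomes from A549 cells treated with IL-1β (1 ng/ml, 72 h), diluted in 0.1 M potassium phosphate pH 7.4 with 2.5 mM glutathione. Pre-incubated 15 min with compound or DMSO, then 20 µM PGH2 (final) for 1 min at 4 °C. IC50 from 4-5 concentrations.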

Assay [2] addresses T3, Polyunsaturated fatty acid 5-lipoxygenase (Homo sapiens) (UniProt P09917).
T3 sequence (whole entry): T1 sequence (P09917 whole entry)
Nature of the assay: Inhibition of recombinant human 5-LO expressed in Escherichia coli BL21 (DE3) using arachidonic acid as substrate assessed as residual activity preincubated for 10 mins followed by CaCl2 and substrate addition measured after 10 mins by RP-HPLC analysis. The method in brief:
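Human recombinant 5-LO from E. coli BL21(DE3), ATP-agarose semi-purified (0.5 µg/ml), pre-incubated with compound or 0.1% DMSO at 4 °C. It was pre-warmed 30 s at 37 °C, then started with 2 mM CaCl2 plus 20 µM AA. Stopped after 10 min with ice-cold methanol; products by RP-HPLC. Residual activity at 10 µM; IC50 from 4-5 concentrations; n=3-4.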

Assay [3] deals with T4, Prostaglandin E synthase (Homo sapiens) (UniProt O14684).
T4 sequence (whole entry): T2 sequence (O14684 whole entry)
Nature of the assay: Inhibition of mPGES-1 isolated from microsomes of interleukin-1 beta-stimulated human A549 cells assessed as residual activity at 10 uM using PGH2 as substrate preincubated for 15 mins followed by substrate addition measured after 1 min by RP-HPLC analysis.

The target in assay [4] is T3, Polyunsaturated fatty acid 5-lipoxygenase (Homo sapiens). The assay can be described thus: Inhibition of 5-LO in human neutrophils using arachidonic acid as substrate assessed as residual activity preincubated for 15 mins followed by substrate addition measured after 10 mins in presence of Ca2+ ionophore A23187 by HPLC analysis. The method in brief:
as §1

For `O=C(O)c1ccc(N(CC2CCCCC2)S(=O)(=O)c2ccc(Oc3ccccc3)cc2)cc1`, the IC50 (commonly the midpoint of a concentration-inhibition curve) was 5.4 µM in assay [1] and 2.6 µM against Prostaglandin E synthase. Besides, the Activity in assay [2] worked out at 72%.

As for `CCCCN(c1ccc(C(=O)O)cc1)S(=O)(=O)c1ccc(-c2ccccc2)cc1`, the IC50 in assay [1] stood at 4 µM. Besides, the figures for the Activity in assay [2] and in assay [3] were 115% and 52.6%, respectively.

Turning to `Cc1ccc(S(=O)(=O)N(Cc2ccccc2Cl)c2ccc(C(=O)O)cc2)cc1`, the Activity was 95.2% in assay [4], 115% in assay [2] and 71.7% in assay [3].

As for `O=C(O)c1ccc(N(CC2CCCCC2)S(=O)(=O)c2ccc(F)cc2)cc1`, the Activity in assay [4] was found to be 98.7%; in assay [2] it was 109%; in assay [3], 88.9%.

Consider `Cc1ccc(S(=O)(=O)N(Cc2ccc(Oc3ccccc3)cc2)c2ccc(C(=O)O)cc2)cc1`, for which the IC50 in assay [1] was determined as 3.5 µM; on Prostaglandin E synthase, 5.3 µM. Moreover, the Activity in assay [2] turned out to be 61.4%.

Turning to `O=C(O)c1ccc(N(Cc2cccs2)S(=O)(=O)c2ccc(-c3ccc4ccccc4c3)cc2)cc1`, the Activity in assay [4] stood at 69.7%; in assay [2] it was 71.9%; in assay [3] it was 76.7%.

With `CCCCCCN(c1ccc(C(=O)O)cc1)S(=O)(=O)c1ccc(-c2ccccc2)cc1`, the half-inhibitory concentration (IC50) was determined as 1.5 µM in assay [1] and 1.9 µM on Prostaglandin E synthase. Also, the Activity in assay [2] was 105%.

For the compound `O=C(O)c1ccc(N(Cc2cccs2)S(=O)(=O)c2ccc(F)cc2)cc1`, the Activity in assay [4] turned out to be 94.6%; in assay [2], 86.7%; in assay [3], 96.5%.

`O=C(O)c1ccc(N(Cc2cccs2)S(=O)(=O)c2ccc(Cl)cc2)cc1`: the figures for the Activity in assay [4], in assay [2] and in assay [3] were 97.2%, 86.1% and 96.7%, respectively.

In the case of `Cc1ccc(S(=O)(=O)N(Cc2ccccc2)c2ccc(C(=O)O)cc2)cc1`, the Activity in assay [4] is 75.7%; in assay [2] it was 81.1%; in assay [3] it was 91.3%.

For the compound `Cc1ccc(S(=O)(=O)N(Cc2c(F)cccc2Cl)c2ccc(C(=O)O)cc2)cc1`, the Activity was 75.4% in assay [4], 86.7% in assay [2] and 85.7% in assay [3].

On to `O=C(O)c1ccc(N(Cc2ccc3c(c2)OCO3)S(=O)(=O)c2ccc(-c3ccccc3)cc2)cc1`, for which the results for the IC50 (in assay [1]; against Prostaglandin E synthase) were 3.2 µM and 1.9 µM, respectively. In addition, the Activity in assay [2] amounted to 88.4%.

Consider `Cc1ccc(S(=O)(=O)N(Cc2cccs2)c2ccc(C(=O)O)cc2)cc1`, for which the Activity worked out at 104% in assay [4], 92.7% in assay [2] and 92.5% in assay [3].

With `O=C(O)c1ccc(N(Cc2cccs2)S(=O)(=O)c2ccc(C(=O)O)cc2)cc1`, the Activity in assay [4] is 112%; in assay [2], 93%; in assay [3], 94.6%.

In the case of `O=C(O)c1ccc(N(Cc2ccc3ccccc3c2)C(=O)c2ccc(-c3ccccc3)cc2)cc1`, the 50% inhibitory concentration (IC50) in assay [1] amounted to 1.7 µM; at Prostaglandin E synthase it was 2.9 µM. Besides, in assay [2], the Activity was determined as 78%.

For the compound `CCCCN(c1ccc(C(=O)O)cc1)S(=O)(=O)c1ccc(C)cc1`, the Activity in assay [4] came to 112%; in assay [2], 99.1%; in assay [3], 79.9%.

Regarding `O=C(O)c1ccc(N(CC2CCCCC2)S(=O)(=O)c2ccc(-c3ccccc3)cc2)cc1`, the concentration for half-maximal inhibition (IC50) amounted to 3.4 µM in assay [1] and 3.2 µM against Prostaglandin E synthase. For the same compound, the Activity in assay [2] was found to be 57.5%.

For the compound `O=C(O)c1ccc(N(Cc2ccc3c(c2)OCCO3)S(=O)(=O)c2ccc(-c3ccccc3)cc2)cc1`, the half-maximal inhibitory concentration (IC50) in assay [1] is 1.1 µM; at Prostaglandin E synthase, 1.6 µM. Also, the Activity in assay [2] was determined as 117%.

`O=C(O)c1ccc(N(Cc2ccoc2)S(=O)(=O)c2ccc(-c3ccccc3)cc2)cc1`: the half-inhibitory concentration (IC50) in assay [1] was 8.4 µM. In addition, the Activity came to 110% in assay [2] and 56.8% in assay [3].

With `Cc1ccc(S(=O)(=O)N(CC2CCCCC2)c2ccc(C(=O)O)cc2)cc1`, the values for the Activity in assay [4], in assay [2] and in assay [3] were 76.9%, 91.4% and 91.6%, respectively.

Regarding `O=C(O)c1ccc(N(Cc2cnc3ccccc3c2)S(=O)(=O)c2ccc(-c3ccccc3)cc2)cc1`, the concentration for half-maximal inhibition (IC50) in assay [1] worked out at 2.1 µM; at Prostaglandin E synthase, 4.7 µM. The Activity in assay [2] was 75%.

For the compound `COc1ccc(CN(c2ccc(C(=O)O)cc2)S(=O)(=O)c2ccc(C)cc2)cc1OC`, the Activity in assay [4] was found to be 110%; in assay [2], 93.2%; in assay [3], 95.7%.

Regarding `Cc1ccc(S(=O)(=O)N(Cc2ccc(Cl)c(Cl)c2)c2ccc(C(=O)O)cc2)cc1`, the IC50 was found to be 2.4 µM in assay [1] and 6.3 µM at Prostaglandin E synthase. Besides, the Activity in assay [2] came out at 97.6%.

`Cc1ccc(S(=O)(=O)N(Cc2cccs2)c2ccc(CC(=O)O)cc2)cc1`: the results for the Activity in assay [4], in assay [2] and in assay [3] were 102%, 97% and 96.4%, respectively.

In the case of `Cc1ccc(S(=O)(=O)N(Cc2ccccc2)c2ccc(C(=O)NS(=O)(=O)c3ccccc3)cc2)cc1`, the Activity is 80% in assay [4] and 88.9% in assay [2]. For the same compound, on Prostaglandin E synthase, the IC50 came out at 2.7 µM.

Take `Cc1ccc(S(=O)(=O)N(Cc2ccc3ccccc3c2)c2ccc(C(=O)O)cc2)cc1`: the IC50 in assay [1] is 4.8 µM. Further, the Activity came to 96.7% in assay [2] and 52.8% in assay [3].

Consider `CCCCCCN(c1ccc(C(=O)O)cc1)S(=O)(=O)c1ccc(C)cc1`, for which the results for the Activity in assay [4], in assay [2] and in assay [3] were 65.2%, 86.1% and 79.9%, respectively.

For `Cc1ccc(S(=O)(=O)N(Cc2cccc(Cl)c2)c2ccc(C(=O)O)cc2)cc1`, the Activity in assay [4] is 84.7%; in assay [2], 107%; in assay [3] it was 74.1%.

As for `COc1cccc(CN(c2ccc(C(=O)O)cc2)S(=O)(=O)c2ccc(-c3ccccc3)cc2)c1`, the IC50 in assay [1] stood at 1.3 µM; against Prostaglandin E synthase, 6.2 µM. Further, the Activity in assay [2] is 78.6%.

`Cc1ccc(CN(c2ccc(C(=O)O)cc2)S(=O)(=O)c2ccc(-c3ccccc3)cc2)cc1`: the 50% inhibitory concentration (IC50) in assay [1] worked out at 1 µM; against Prostaglandin E synthase it was 5.2 µM. In addition, the Activity in assay [2] is 65.6%.

As to `CC(C)(C)c1ccc(CN(c2ccc(C(=O)O)cc2)S(=O)(=O)c2ccc(C(C)(C)C)cc2)cc1`, the figures for the half-maximal inhibitory concentration (IC50) (in assay [1]; at Prostaglandin E synthase) were 0.7 µM and 3.2 µM, respectively. Also, the Activity in assay [2] was 50.2%.

For the compound `O=C(O)c1ccc(N(Cc2ccccc2)S(=O)(=O)c2ccc(-c3ccccc3)cc2)cc1`, the IC50 in assay [1] was 3.3 µM; on Prostaglandin E synthase, 4 µM. Further, in assay [2], the Activity is 96.2%.

With `Cc1ccc(S(=O)(=O)N(Cc2ccc(Cl)cc2)c2ccc(C(=O)O)cc2)cc1`, the Activity in assay [4] is 83.2%; in assay [2], 100%; in assay [3], 71.2%.

As for `Cc1ccc(CN(c2ccc(C(=O)O)cc2)S(=O)(=O)c2ccc(C)cc2)cc1`, the results for the Activity in assay [4], in assay [2] and in assay [3] were 96.7%, 93.4% and 82.8%, respectively.

For the compound `Cc1ccc(S(=O)(=O)N(Cc2ccsc2)c2ccc(C(=O)O)cc2)cc1`, the Activity in assay [4] was determined as 98.2%; in assay [2], 106%; in assay [3], 90.7%.

For `O=C(O)c1ccc(N(Cc2cccs2)S(=O)(=O)c2ccc(-c3ccccc3)cc2)cc1`, the IC50 was found to be 4.4 µM in assay [1] and 4.7 µM against Prostaglandin E synthase. In assay [2], the Activity was determined as 66.4%.
